Assay [1] is described as follows: inhibitors of TNFa-induced NFkB p65 translocation, primary screen, imaging, HUVEC, MLSMR starter and 10KST1 sets (AID 438;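 active = inhibition above 20% together with a positive visual image hit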;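 also: compound added about 3h40 before a 20 min TNFalpha stimulation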;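 as to inhibition: signal is the nuclear over cytoplasmic p65 intensity ratio per well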). Conditions: HUVEC TNFa-induced p65 nuclear translocation; cell count: measured here: nuclei count (cytotoxicity indicator), at 2.08 µM; inhibition: at 2 µM, stronger effect = higher value, 0% TNFa-plus-vehicle, 100% no-TNFa wells.
A short description of assay [2]: reduction of polyQ htt aggregates in cells – imaging, exon1htt(103Q)mCFP cells, high-content imaging, primary screen (AID 483;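 active = visual image review flags a hit and inhibition of aggregation exceeds 20%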;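 also: compound exposure lasted 3 days before fixation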;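 as to nuclei count: percent of the per-plate median nuclei count of sample wells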). The conditions noted are these: exon1htt(103Q)mCFP cell line, aggregate imaging, at 2 µM; inhibition of aggregation: stronger effect = higher value; nuclei count: measured here: cell count, toxicity.
The nature of assay [3]: endothelial E-selectin expression blockers – imaging, HUVEC, immunofluorescence, MLSMR starter and 10KST1 sets, primary screen (AID 487;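 active = visually confirmed hit in the image check and inhibition above 20%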;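 as to inhibition: signal is fraction of cell area covered by stained E-selectin grains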;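 as to nuclei count: 100% = median nuclei count of all wells on the same plate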). The conditions noted are these: HUVEC TNFalpha-induced E-selectin immunofluorescence imaging, at 2 µM; inhibition: stronger effect = higher value; nuclei count: measured here: cell number, toxicity.
The target of assay [4] is Voltage-gated potassium channel subunit beta-2 (Rattus norvegicus) (UniProt P62483). Kind of assay: inhibitors of rat Kvbeta2 reductase activity – biochemical, NADPH fluorescence, primary screen (AID 622;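 active = fluorescence slope higher than the sample average by over 3 SD, cut at about -0.22 in these data, passing the limit was not always enough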;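 also: slope of raw intensity against log time taken from 70 to 1610 s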). The conditions noted are these: recombinant KvBeta, 4-cyanobenzaldehyde reduction, at 10 µM, stronger effect = higher value.
The target is the same in assay [5]. Kind of assay: enhancers of rat Kvbeta2 NADPH turnover – biochemical, NADPH fluorescence, primary screen (AID 623;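 active = NADPH fluorescence slope more negative than the mean of all samples by about 3 SD, 99.7% confidence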;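 also: fluorescence intensity change per second fitted from 20 to 320 s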). The conditions noted are these: Recombinant KvBeta, NADPH fluorescence decrease slope, 10 min; at 10 µM; stronger effect = lower value.
The target of assay [6] is Muscarinic acetylcholine receptor M4 (Homo sapiens) (UniProt P08173). The assay can be described thus: M4-linked GIRK flux change, two-sided – cell-based, HEK293 M4/GIRK, thallium flux, BTC-AM, M4 allosteric agonist project, primary screen (AID 625).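 Also: thallium influx through GIRK channels coupled to M4 in HEK293 cells with BTC-AM dye.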 Conditions: at 10 µM, actives lie on both sides. A digest of the protocol: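 Material: HEK293 cells with M4 receptor and GIRK channels; Times: cells overnight at 37 °C, BTC-AM loading 1 h, reads 2 min total; Technique: kinetic BTC-AM fluorescence sampled at 1 Hz, 10 s pre-addition baseline; Read-out basis: slope over 15–24 s of trace normalized to starting intensity; Controls: carbachol positive, DMSO negative.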

Assay [7] can be described thus: blockers of RIG-like receptor reporter activation – cell-based, Sendai virus stimulus, luciferase, 10K MLSCN set, TLR/RLR signaling modifier project, primary screen (AID 602276;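 active = inhibition at or above 50% at 10 µM; inactive = inhibition below 50%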;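 also: firefly luciferase from ISG56 promoter only with Renilla not read in this screen; 0% = Sendai virus plus DMSO and 100% = medium plus DMSO without virus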). The conditions noted are these: HEK293 RL24 IRF3 luciferase reporter, at 10 µM, stronger effect = higher value. On the technique in general: A reporter such as luciferase makes a cellular process visible.

A short description of assay [8]: TLR3 IRF3 reporter activation blockers – cell-based, poly I:C stimulus, luciferase, 10K MLSCN set, primary screen (AID 602277;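 active = inhibition of the reporter signal at or above 50%; inactive = inhibition below 50%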). The conditions noted are these: HEK293-TLR3 RL24 IRF3 luciferase reporter, at 10 µM, stronger effect = higher value.

The text below walks through data of PubChem BioAssay.

The term inhibition denotes the relative decrease from the control value, in per cent.

Molecules are shown by their SMILES. Active and inactive are the calls of the source.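 The calls were made as follows, unless noted: active = fluorescence slope after compound addition differing from the mean of all tested samples at 99.7% confidence, mostly higher but some lower; inactive = the rest.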

Sequence of Voltage-gated potassium channel subunit beta-2 (Rattus norvegicus) (P62483 whole entry, looked up): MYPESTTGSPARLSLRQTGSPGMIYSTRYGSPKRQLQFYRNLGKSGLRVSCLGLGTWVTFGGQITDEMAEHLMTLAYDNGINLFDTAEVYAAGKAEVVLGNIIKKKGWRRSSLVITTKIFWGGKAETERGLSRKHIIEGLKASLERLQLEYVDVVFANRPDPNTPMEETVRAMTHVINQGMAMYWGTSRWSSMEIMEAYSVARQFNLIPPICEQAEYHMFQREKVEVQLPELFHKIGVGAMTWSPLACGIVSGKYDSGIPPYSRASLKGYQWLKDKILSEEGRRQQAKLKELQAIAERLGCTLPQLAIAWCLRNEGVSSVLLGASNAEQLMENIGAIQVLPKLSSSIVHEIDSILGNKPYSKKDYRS
Sequence of Muscarinic acetylcholine receptor M4 (Homo sapiens) (P08173 whole entry, looked up): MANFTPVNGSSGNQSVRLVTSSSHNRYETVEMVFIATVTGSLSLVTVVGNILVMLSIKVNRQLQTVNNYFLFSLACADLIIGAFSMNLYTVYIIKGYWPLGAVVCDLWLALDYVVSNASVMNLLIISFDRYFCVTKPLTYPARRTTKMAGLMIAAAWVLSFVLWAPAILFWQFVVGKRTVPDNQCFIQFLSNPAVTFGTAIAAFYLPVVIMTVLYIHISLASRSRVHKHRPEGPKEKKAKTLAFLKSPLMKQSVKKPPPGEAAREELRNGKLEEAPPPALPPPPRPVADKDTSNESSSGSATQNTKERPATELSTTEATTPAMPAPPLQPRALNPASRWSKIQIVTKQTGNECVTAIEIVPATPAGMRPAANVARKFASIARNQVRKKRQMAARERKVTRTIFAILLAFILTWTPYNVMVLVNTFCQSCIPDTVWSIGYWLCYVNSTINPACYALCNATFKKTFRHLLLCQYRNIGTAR

For the compound `COc1cccc(OC)c1C(=O)N1CCN(S(=O)(=O)c2ccccc2)CC1`, the cell count in assay [1] was 437. For the same compound, the inhibition is 1.4% (inactive) in assay [1], -13.1% (inactive) in assay [3], -2.45% (inactive) in assay [7] and 19.4% (inactive) in assay [8]. Further, in assay [2], the inhibition of aggregation was -1.7% (inactive). Besides, the values for the nuclei count in assay [2] and in assay [3] were 105% and 102%, respectively. The fluorescence slope in assay [4] was -0.531 (inactive); in assay [6], 0.00446 (inactive). Besides, the NADPH fluorescence slope in assay [5] was -6.4e-05 (inactive).
For `CCc1nnc(NC(=O)c2ccc(S(=O)(=O)NC3CCCCC3)cc2)s1`, the cell count in assay [1] is 534. Moreover, the inhibition was 0.4% (inactive) in assay [1], -22.8% (inactive) in assay [3], 0.752% (inactive) in assay [7] and -17.5% (inactive) in assay [8]. In addition, the inhibition of aggregation in assay [2] is 20.7% (inactive). Besides, the figures for the nuclei count in assay [2] and in assay [3] were 107% and 110%, respectively. Besides, the fluorescence slope was -0.307 (inactive) in assay [4] and 0.00791 (inactive) in assay [6]. The NADPH fluorescence slope in assay [5] is -6e-05 (inactive).
Consider `Cc1cccc(NC(=O)CN(C)S(=O)(=O)c2ccccc2)n1`, for which the cell count in assay [1] came to 536. The inhibition in assay [1] is -17.1% (inactive); in assay [3], -24.3% (inactive); in assay [7], 15% (inactive); in assay [8], 15.7% (inactive). Further, the inhibition of aggregation in assay [2] is 2.2% (inactive). The nuclei count in assay [2] worked out at 123%; in assay [3], 116%. Besides, the fluorescence slope in assay [4] was -0.44 (inactive); in assay [6], 0.00526 (inactive). In assay [5], the NADPH fluorescence slope is -7.5e-05 (inactive).
Consider `CCCCCn1c(CN(C)Cc2ccccc2)nc2c1c(=O)n(C)c(=O)n2C`, for which, in assay [1], the cell count was 529. The inhibition in assay [1] was -12.2% (inactive); in assay [3], -110% (inactive); in assay [7], 18.2% (inactive); in assay [8], -3.26% (inactive). In addition, the inhibition of aggregation in assay [2] was -2% (inactive). The nuclei count in assay [2] is 86.5%; in assay [3], 110%. The fluorescence slope in assay [4] was -0.46 (inactive); in assay [6] it was 0.00453 (inactive). Further, in assay [5], the NADPH fluorescence slope is -9.4e-05 (inactive).
With `CC(=O)C1=C(O)C(=O)N(Cc2cccnc2)C1c1ccccc1` (centres undefined), the cell count in assay [1] was 429. The inhibition was -2% (inactive) in assay [1], -58.9% (inactive) in assay [3], 6.76% (inactive) in assay [7] and 18.6% (inactive) in assay [8]. Moreover, in assay [2], the inhibition of aggregation is -8.8% (inactive). Moreover, the values for the nuclei count in assay [2] and in assay [3] were 97.7% and 115%, respectively. In addition, the fluorescence slope in assay [4] was -0.537 (inactive); in assay [6] it was 0.00492 (inactive). For the same compound, the NADPH fluorescence slope in assay [5] was -2.4e-05 (inactive).
On to `Cc1cc(Cl)c(S(=O)(=O)N2CCN(c3ccc(F)cc3)CC2)cc1OCC(N)=O`, for which the cell count in assay [1] was found to be 373. The inhibition in assay [1] is -9% (inactive); in assay [3], -37.6% (inactive); in assay [7] it was 19.6% (inactive); in assay [8], 9.49% (inactive). Also, the inhibition of aggregation in assay [2] is 0.5% (inactive). Further, the nuclei count is 97.1% in assay [2] and 96.1% in assay [3]. For the same compound, the fluorescence slope is -0.587 (inactive) in assay [4] and 0.0038 (inactive) in assay [6]. The NADPH fluorescence slope in assay [5] was -9.2e-05 (inactive).
Regarding `O=C(NCCCN1CCN(CCCNC(=O)c2ccc(F)cc2)CC1)c1ccc(F)cc1`, in assay [1], the cell count was determined as 364. Moreover, the inhibition in assay [1] was -1.1% (inactive); in assay [3], 4.2% (inactive); in assay [7] it was 14.8% (inactive); in assay [8], 23.9% (inactive). In assay [2], the inhibition of aggregation is -1.8% (inactive). The figures for the nuclei count in assay [2] and in assay [3] were 109% and 102%, respectively. The figures for the fluorescence slope in assay [4] and in assay [6] were -0.528 (inactive) and 0.00616 (inactive), respectively. Besides, the NADPH fluorescence slope in assay [5] is 1.1e-05 (inactive).
In the case of `O=C(CN1C(=O)COc2ccccc21)NCCN1CCc2ccccc2C1`, the cell count in assay [1] came to 681. The inhibition in assay [1] is 7.3% (inactive); in assay [3] it was -2.1% (inactive); in assay [7], 12.1% (inactive); in assay [8] it was 26.1% (inactive). Besides, the inhibition of aggregation in assay [2] is 30.2% (inactive). For the same compound, the values for the nuclei count in assay [2] and in assay [3] were 95% and 92.7%, respectively. In addition, the fluorescence slope is -0.573 (inactive) in assay [4] and 0.00634 (inactive) in assay [6]. Besides, the NADPH fluorescence slope in assay [5] was -5.4e-05 (inactive).
Regarding `Nc1cc(C(=O)O)ccc1Nc1ccc(F)c(F)c1`, in assay [1], the cell count came to 693. Besides, the inhibition in assay [1] was -22.9% (inactive); in assay [3], 6.9% (inactive); in assay [7] it was -5.42% (inactive); in assay [8] it was -4.51% (inactive). Further, the inhibition of aggregation in assay [2] is -0.6% (inactive). Also, the nuclei count in assay [2] was found to be 124%; in assay [3], 96.9%. Also, the fluorescence slope was -0.44 (inactive) in assay [4] and 0.00669 (inactive) in assay [6]. Besides, in assay [5], the NADPH fluorescence slope was 0.000103 (inactive).
On to `CN(C)c1nc(Nc2ccc(Cl)cc2)nc(OCC#N)n1`, for which the cell count in assay [1] came to 387. For the same compound, the inhibition in assay [1] was -23% (inactive); in assay [3], -109% (inactive); in assay [7] it was 24.2% (inactive); in assay [8], 37.1% (inactive). Moreover, the inhibition of aggregation in assay [2] is -6.1% (inactive). Moreover, the nuclei count was 78.6% in assay [2] and 128% in assay [3]. Also, the fluorescence slope in assay [4] is -0.574 (inactive); in assay [6] it was 0.00241 (inactive). Moreover, the NADPH fluorescence slope in assay [5] was 1.7e-05 (inactive).
Take `Cc1onc(-c2ccccc2)c1C(=O)N1CCCSC1=Nc1ccccc1`: the cell count in assay [1] was 665. In addition, the inhibition in assay [1] was 6.5% (inactive); in assay [3], 29.1% (inactive); in assay [7], 10.2% (inactive); in assay [8], 31.9% (inactive). Moreover, the inhibition of aggregation in assay [2] is 12.6% (inactive). Further, the nuclei count in assay [2] was 110%; in assay [3] it was 79.6%. Further, the values for the fluorescence slope in assay [4] and in assay [6] were -0.567 (inactive) and 0.00639 (inactive), respectively. The NADPH fluorescence slope in assay [5] was -5.7e-05 (inactive).
As to `Cc1ccc(-n2nnnc2SCC(=O)N2CCN(C(=O)c3ccco3)CC2)c(C)c1`, the cell count in assay [1] was found to be 731. The inhibition was -4.4% (inactive) in assay [1], -5.5% (inactive) in assay [3], 1.61% (inactive) in assay [7] and 10.6% (inactive) in assay [8]. Further, the inhibition of aggregation in assay [2] was 27.6% (inactive). Moreover, the nuclei count in assay [2] was determined as 91%; in assay [3] it was 109%. Also, the fluorescence slope was -0.568 (inactive) in assay [4] and 0.00555 (inactive) in assay [6]. Besides, the NADPH fluorescence slope in assay [5] is -5.4e-05 (inactive).
Take `CC(n1cnnn1)C12CC3CC(CC(C3)C1)C2` (centres undefined): the cell count in assay [1] came to 555. The inhibition is 1.3% (inactive) in assay [1], 16.7% (inactive) in assay [3], 16.5% (inactive) in assay [7] and 32.3% (inactive) in assay [8]. Also, the inhibition of aggregation in assay [2] is 0.3% (inactive). The nuclei count is 106% in assay [2] and 114% in assay [3]. The fluorescence slope is -0.495 (inactive) in assay [4] and 0.00589 (inactive) in assay [6]. For the same compound, the NADPH fluorescence slope in assay [5] is 0.000168 (inactive).
As to `COc1ccc(CC(=O)Nc2ccc(-c3nnc(-c4ccc(C)cc4)o3)cc2)cc1`, the cell count in assay [1] was determined as 411. Besides, the inhibition in assay [1] was 0.5% (inactive); in assay [3], -101% (inactive); in assay [7], 8.75% (inactive); in assay [8], 18.4% (inactive). Moreover, in assay [2], the inhibition of aggregation was -17.7% (inactive). Besides, the nuclei count was determined as 102% in assay [2] and 109% in assay [3]. Also, the fluorescence slope in assay [4] is -0.454 (inactive); in assay [6], 0.0071 (inactive). For the same compound, the NADPH fluorescence slope in assay [5] is -9.3e-06 (inactive).
